# Results published in ChEMBL document CHEMBL3875205, “Macrocyclic MEK1/2 inhibitor with efficacy in a mouse model of cardiomyopathy caused by lamin A/C gene mutation” (Bioorg Med Chem, 2017).
# Calls of active or inactive are those of the source. The calls are words filed in the database; no cut-off is given here.
# Key:
# [1] = target: T1, Dual specificity mitogen-activated protein kinase kinase; MEK1/2 (Homo sapiens, UniProt P36507+Q02750); experiment: Inhibition of MEK1/2 in human HT-29 cells assessed as reduction in cell proliferation after 72 hrs by CellTiter-Glo assay; type: cell-based
# T1 sequence (P36507 whole entry, looked up): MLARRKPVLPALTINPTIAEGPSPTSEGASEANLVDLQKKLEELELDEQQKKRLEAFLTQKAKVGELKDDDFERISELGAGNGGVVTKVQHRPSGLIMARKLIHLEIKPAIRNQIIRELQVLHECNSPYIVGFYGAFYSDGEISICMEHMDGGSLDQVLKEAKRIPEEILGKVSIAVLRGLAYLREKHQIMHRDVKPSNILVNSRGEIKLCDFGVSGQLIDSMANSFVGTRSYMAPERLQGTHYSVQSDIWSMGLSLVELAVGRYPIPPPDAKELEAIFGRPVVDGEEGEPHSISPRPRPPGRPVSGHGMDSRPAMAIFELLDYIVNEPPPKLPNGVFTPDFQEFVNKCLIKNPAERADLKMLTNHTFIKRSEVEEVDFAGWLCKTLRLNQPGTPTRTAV
# T1 sequence (Q02750 whole entry, looked up): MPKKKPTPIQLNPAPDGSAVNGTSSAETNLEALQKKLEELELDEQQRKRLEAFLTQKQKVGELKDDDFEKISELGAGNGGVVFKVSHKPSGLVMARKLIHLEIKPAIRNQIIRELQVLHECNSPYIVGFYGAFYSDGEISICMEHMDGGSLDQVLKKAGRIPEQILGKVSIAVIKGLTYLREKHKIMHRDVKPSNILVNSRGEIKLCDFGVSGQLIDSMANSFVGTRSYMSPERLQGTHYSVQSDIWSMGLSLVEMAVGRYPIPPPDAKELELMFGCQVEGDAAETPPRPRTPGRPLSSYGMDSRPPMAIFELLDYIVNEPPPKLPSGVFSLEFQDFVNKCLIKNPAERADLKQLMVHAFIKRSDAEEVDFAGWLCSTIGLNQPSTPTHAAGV
# Outline: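 HT-29 cells were plated at 2,000/well in DMEM or RPMI with 10% FBS and left overnight at 37°C, 5% CO2. Medium was replaced with compound at 3-fold dilutions from 3.3 µM to 4.5 nM. After 72 h, viability was read by CellTiter-Glo luminescence and IC50 calculated.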
# [2] = Cardioprotective activity in LmnaH222P/H222P mouse model of cardiomyopathy assessed as heart rate at 6 mg/kg/day, po administered 6 days per week via gavage starting from 14 weeks of age up to 20 weeks of age by echocardiographic method (reference value: 502.73 +/- 0.46 bpm); type: functional, organism-based
# [3] = system: Mus musculus; experiment: In vivo inhibition of MEK1/2 in LmnaH222P/H222P mouse model of cardiomyopathy assessed as reduction in ERK1/2 phosphorylation in heart at 3 to 6 mg/kg/day, po administered 6 days per week via gavage starting from 14 weeks of age up to 20 weeks of age by immunoblot method; type: functional, organism-based
# Outline: (§1)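 Heart, liver and quadriceps from male mutant mice gavaged 3 or 6 mg/kg/day (weeks 14–20) were homogenized for protein. Proteins were run on SDS-PAGE, transferred to nitrocellulose and probed for phospho- and total ERK1/2 with HRP secondaries and chemiluminescence. Scanned blots were quantified as the pERK1/2 to total ERK1/2 ratio; n = 3, means ± SE.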
# [4] = system: Mus musculus; experiment: In vivo inhibition of MEK1/2 in LmnaH222P/H222P mouse model of cardiomyopathy assessed as reduction in ERK1/2 phosphorylation in liver at 3 to 6 mg/kg/day, po administered 6 days per week via gavage starting from 14 weeks of age up to 20 weeks of age by immunoblot method; type: functional, organism-based; outline: as §1
# [5] = Cardioprotective activity in LmnaH222P/H222P mouse model of cardiomyopathy assessed as reduction in Nppa mRNA expression in heart at 3 to 6 mg/kg/day, po administered 6 days per week via gavage starting from 14 weeks of age up to 20 weeks of age by qRT-PCR method relative to placebo treated control; type: functional, organism-based
# Outline: (§2)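 Hearts from male Lmna H222P/H222P mice gavaged 6 days/week, weeks 14–20, with vehicle or 3 or 6 mg/kg/day. Real-time RT-PCR with SYBR green and 200 nM of each primer; 95°C 2 min, then 50 cycles of 95°C 30 s and 62°C 30 s. ΔΔCT method normalized to Gapdh; fold change versus placebo (n = 5, 5, 6).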
# [6] = target: T1, Dual specificity mitogen-activated protein kinase kinase; MEK1/2; experiment: Inhibition of MEK1/2 in HEK293 cells assessed as reduction in ERK1/2 phosphorylation at 0.001 to 1 uM after 24 hrs by immunoblot method; type: cell-based
# Outline: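 HEK-293 cells were grown in DMEM with 10% FBS, seeded at 5.0×10^5 per well and grown 24 h. After rinsing, they were exposed 24 h to serial dilutions from 1 to 0.001 µM final, or to Cremophor EL/saline vehicle. Cells were then washed with PBS, extracted and immunoblotted for phospho- and total ERK1/2.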
# [7] = system: Mus musculus; experiment: (§3) In vivo inhibition of MEK1/2 in LmnaH222P/H222P mouse model of cardiomyopathy assessed as reduction in ERK1/2 activation-mediated muscular dystrophy by measuring increase in forelimb grip fatigue index at 6 mg/kg/day, po administered 6 days per week via gavage starting from 14 weeks of age up to 20 weeks of age; type: functional, organism-based
# Outline: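 Forelimb grip strength was tested by an investigator blind to treatment on two consecutive days and normalized to body mass. Fatigue index = (C+D)/(A+B), where A–D are sums of pulls 1–3, 4–6, 10–12 and 13–15; a value of 1 means no fatigue. Mice were gavaged from weeks 14–20; n = 7 placebo, 6 treated.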
# [8] = system: Mus musculus; experiment: as §3, with “inhibition of serum creatine phosphokinase activity” for “increase in forelimb grip fatigue index”; type: functional, organism-based
# Outline: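 Serum from male Lmna H222P/H222P mice gavaged with vehicle or 3 or 6 mg/kg/day from 14 to 20 weeks of age was assayed for creatine phosphokinase activity. Means ± SE, n = 10 per group.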
# [9] = (§4) Cardioprotective activity in LmnaH222P/H222P mouse model of cardiomyopathy assessed as left ventricular fractional shortening at 3 mg/kg/day, po administered 6 days per week via gavage starting from 14 weeks of age up to 20 weeks of age by echocardiographic method (reference value: 16.36 +/- 1.08%); type: functional, organism-based; settings: Heart
# [10] = as §4, with “end systolic diameter” for “fractional shortening”, “6” for “3”, “3.32” for “16.36”, “0.1 millimeter)” for “1.08%)”; type: functional, organism-based; settings: Heart
# [11] = Cardioprotective activity in LmnaH222P/H222P mouse model of cardiomyopathy assessed as heart rate at 3 mg/kg/day, po administered 6 days per week via gavage starting from 14 weeks of age up to 20 weeks of age by echocardiographic method (reference value: 502.73 +/- 0.46 bpm); type: functional, organism-based
# [12] = as §4, with “end diastolic diameter” for “fractional shortening”, “6” for “3”, “3.96” for “16.36”, “0.08 millimeter)” for “1.08%)”; type: functional, organism-based; settings: Heart
# [13] = Cardioprotective activity in LmnaH222P/H222P mouse model of cardiomyopathy assessed as reduction in Myl7 mRNA expression in heart at 6 mg/kg/day, po administered 6 days per week via gavage starting from 14 weeks of age up to 20 weeks of age by qRT-PCR method relative to placebo treated control; type: functional, organism-based; outline: as §2
# [14] = Cardioprotective activity in LmnaH222P/H222P mouse model of cardiomyopathy assessed as left ventricular fractional shortening at 6 mg/kg/day, po administered 6 days per week via gavage starting from 14 weeks of age up to 20 weeks of age by echocardiographic method (reference value: 16.36 +/- 1.08%); type: functional, organism-based; settings: Heart
# [15] = system: Mus musculus; experiment: In vivo inhibition of MEK1/2 in LmnaH222P/H222P mouse model of cardiomyopathy assessed as reduction in ERK1/2 phosphorylation in quadriceps muscle at 6 mg/kg/day, po administered 6 days per week via gavage starting from 14 weeks of age up to 20 weeks of age by immunoblot method; type: functional, organism-based; outline: as §1
# [16] = Cardioprotective activity in LmnaH222P/H222P mouse model of cardiomyopathy assessed as reduction in myocardial fibrosis administered 6 days per week via oral gavage starting from 14 weeks of age up to 20 weeks of age by masson trichrome staining based assay; type: functional, tissue-based; settings: Heart
# Outline: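 Left ventricles from male mutant mice dosed 3 or 6 mg/kg/day by gavage (weeks 14–20) were fixed in 4% formaldehyde for 48 h, paraffin-embedded, cut at 5 μm and stained with Masson trichrome. Graded 0–4 for vacuolation and fibrosis: 0–2 no fibrosis with none, mild or moderate vacuolation; 3 mild fibrosis; 4 severe fibrosis. n = 5, 5, 6.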
# [17] = as §4, with “end diastolic diameter” for “fractional shortening”, “3.96” for “16.36”, “0.08 millimeter)” for “1.08%)”; type: functional, organism-based; settings: Heart
# [18] = as §4, with “end systolic diameter” for “fractional shortening”, “3.32” for “16.36”, “0.1 millimeter)” for “1.08%)”; type: functional, organism-based; settings: Heart
SMILES,IC50 [1] [µM],Activity [2] [bpm],inhibition [3],inhibition [4],Activity [5],inhibition [6],inhibition [7],inhibition [8],Activity [9] [%],Activity [10] [mm],Activity [11] [bpm],Activity [12] [mm],Activity [13],Activity [14] [%],inhibition [15],Activity [16],Activity [17] [mm],Activity [18] [mm]
"O=S1(=O)Nc2c(cc(F)c(F)c2Nc2ccc(I)cc2F)OCC(O)C(O)CC12CC2 (single isomer, unassigned; form 2)",0.4,–,–,–,–,–,–,–,–,–,–,–,–,–,–,–,–,–
"O=S1(=O)Nc2c(cc(F)c(F)c2Nc2ccc(I)cc2F)OCC(O)C(O)CC12CC2 (single isomer, unassigned; form 1)",–,502,Active,Active,Active,Active,Active,Active,19.4,3.02,504,3.77,Active,20.6,Active,Dose-dependent effect,4,3.24
